# What was measured:
# [1] = molecular target: T1, Prostaglandin E2 receptor EP3 subtype (Mus musculus, UniProt P30557); experiment: Displacement of [3H]PGE2 from mouse EP3 receptor expressed in CHO cell membrane; type: cell membranes
# T1 sequence (P30557 whole entry): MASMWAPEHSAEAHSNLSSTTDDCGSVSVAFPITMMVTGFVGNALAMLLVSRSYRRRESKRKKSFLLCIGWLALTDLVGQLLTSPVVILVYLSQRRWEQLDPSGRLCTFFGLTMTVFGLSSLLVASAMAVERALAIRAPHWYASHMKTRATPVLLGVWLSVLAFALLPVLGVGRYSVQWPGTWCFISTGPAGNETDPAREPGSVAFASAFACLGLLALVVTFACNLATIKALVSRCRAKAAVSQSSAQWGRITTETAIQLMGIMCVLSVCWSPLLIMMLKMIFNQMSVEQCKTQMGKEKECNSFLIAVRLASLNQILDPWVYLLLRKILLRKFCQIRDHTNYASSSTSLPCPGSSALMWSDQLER
# [2] = molecular target: T1, Prostaglandin E2 receptor EP3 subtype; experiment: Antagonist activity at mouse EP3 receptor expressed in CHO cells assessed as inhibition of PGE2-induced increase intracellular calcium level in presence of 1% BSA by fluorimetry; type: functional, cell-based
# Procedure, shortened: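 CHO cells expressing mouse EP3 seeded at 1 × 10⁴ cells/well and grown two days in 10% FBS/αMEM (37 °C, 5% CO2). Loaded 1 h with Fura 2/AM, indomethacin and 2.5 mM probenecid, rinsed, then held 1 h dark at room temperature in HBSS with 1% BSA and 10 mM HEPES. Compound added with 10 nM PGE2. Ca²⁺ read at 340/380 nm excitation, 500 nm emission; % inhibition relative to the PGE2 response without compound.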
# Rattus norvegicus [3] = experiment: Inhibition of PGE2-induced uterine contraction in intraduodenally dosed pregnant rat at 1 mg/kg; type: functional; details: route intraduodenal
# Procedure, shortened: (§1)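 Pregnant rats with uterine pressure recorded by transducer. Once spontaneous motility was stable, compound in 0.5% methylcellulose (5 mL/kg) or vehicle given intraduodenally. PGE2 given iv 30 min later.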
# Rattus norvegicus [4] = experiment: Inhibition of PGE2-induced uterine contraction in intraduodenally dosed pregnant rat at 0.3 mg/kg; type: functional; details: route intraduodenal; procedure, shortened: as §1
# [5] = Volume of distribution at steady state in rat at […], iv; type: ADME, organism-based; design: dose 1.2 mg/kg, route intravenous; details: in vivo, read-out: Vdss
# [6] = AUC in rat at […], iv; type: ADME, organism-based; design: dose 1.2 mg/kg, route intravenous; details: plasma
# [7] = Cmax in rat at 13 mg/kg, po; type: ADME, organism-based; design: dose 13 mg/kg, route oral; details: in vivo
# [8] = Oral bioavailability in rat at 13 mg/kg, po; type: ADME, organism-based; details: in vivo
# [9] = AUC in rat at 13 mg/kg, po; type: ADME, organism-based; design: dose 13 mg/kg, route oral; details: plasma
# [10] = Cmax in rat at 11 mg/kg, po; type: ADME, organism-based; design: dose 11 mg/kg, route oral; details: in vivo
# [11] = Oral bioavailability in rat at 11 mg/kg, po; type: ADME, organism-based; details: in vivo
# Rattus norvegicus [12] = experiment: Inhibition of PGE2-induced uterine contraction in intraduodenally dosed pregnant rat at 0.1 mg/kg; type: functional; details: route intraduodenal; procedure, shortened: as §1
# [13] = AUC in rat at 11 mg/kg, po; type: ADME, organism-based; design: dose 11 mg/kg, route oral; details: plasma
# [14] = molecular target: Prostaglandin E2 receptor EP2 subtype (Mus musculus, UniProt Q62053); experiment: Displacement of [3H]PGE2 from mouse EP2 receptor expressed in CHO cell membrane; type: cell membranes
# [15] = molecular target: Prostaglandin E2 receptor EP4 subtype (Mus musculus, UniProt P32240); experiment: Displacement of [3H]PGE2 from mouse EP4 receptor expressed in CHO cell membrane; type: cell membranes
# [16] = molecular target: T2, Prostaglandin E2 receptor EP1 subtype (Mus musculus, UniProt P35375); experiment: Displacement of [3H]PGE2 from mouse EP1 receptor expressed in CHO cell membrane; type: cell membranes
# T2 sequence (P35375 whole entry): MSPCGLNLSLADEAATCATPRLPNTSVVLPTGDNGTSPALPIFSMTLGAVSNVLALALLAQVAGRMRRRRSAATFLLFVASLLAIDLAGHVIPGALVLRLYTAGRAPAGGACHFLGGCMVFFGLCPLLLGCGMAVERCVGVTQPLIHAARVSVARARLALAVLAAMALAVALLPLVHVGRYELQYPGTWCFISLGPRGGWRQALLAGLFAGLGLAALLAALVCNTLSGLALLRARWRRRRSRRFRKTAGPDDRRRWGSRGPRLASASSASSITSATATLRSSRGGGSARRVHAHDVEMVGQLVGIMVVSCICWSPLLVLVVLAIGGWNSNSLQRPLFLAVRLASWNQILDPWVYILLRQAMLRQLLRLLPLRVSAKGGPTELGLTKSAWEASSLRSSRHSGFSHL
# Sequence of Prostaglandin E2 receptor EP4 subtype (P32240 whole entry): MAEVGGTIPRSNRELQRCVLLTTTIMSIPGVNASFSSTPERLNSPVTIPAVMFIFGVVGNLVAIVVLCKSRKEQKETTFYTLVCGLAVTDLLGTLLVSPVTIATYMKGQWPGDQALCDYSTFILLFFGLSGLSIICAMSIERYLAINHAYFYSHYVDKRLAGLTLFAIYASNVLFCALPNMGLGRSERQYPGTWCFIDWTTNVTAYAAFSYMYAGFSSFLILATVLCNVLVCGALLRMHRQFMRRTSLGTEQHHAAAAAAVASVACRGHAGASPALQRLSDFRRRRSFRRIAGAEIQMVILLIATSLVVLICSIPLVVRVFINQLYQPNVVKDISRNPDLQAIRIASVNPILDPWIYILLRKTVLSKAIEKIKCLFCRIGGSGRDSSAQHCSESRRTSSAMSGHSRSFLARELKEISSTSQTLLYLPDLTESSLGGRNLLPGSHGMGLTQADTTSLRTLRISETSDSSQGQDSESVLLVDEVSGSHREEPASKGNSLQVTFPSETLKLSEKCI
# Sequence of Prostaglandin E2 receptor EP2 subtype (Q62053 whole entry): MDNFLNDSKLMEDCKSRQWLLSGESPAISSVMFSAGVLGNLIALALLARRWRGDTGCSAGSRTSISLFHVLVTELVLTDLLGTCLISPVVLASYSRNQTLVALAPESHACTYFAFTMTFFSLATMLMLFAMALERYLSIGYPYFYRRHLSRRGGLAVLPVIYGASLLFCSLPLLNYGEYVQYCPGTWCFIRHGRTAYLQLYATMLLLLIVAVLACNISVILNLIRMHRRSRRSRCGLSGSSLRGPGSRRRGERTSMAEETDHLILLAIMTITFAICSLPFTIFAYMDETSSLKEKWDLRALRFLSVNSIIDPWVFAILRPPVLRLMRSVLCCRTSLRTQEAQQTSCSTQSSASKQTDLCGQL
SMILES,Ki [1],IC50 [2],also measured
Cc1cc(C)cc(C(CC(C)C)NC(=O)c2cc(COc3ccccc3C)ccc2CCC(=O)O)c1 (centres undefined),,,inhibition in vivo at 1 mg/kg (Rattus norvegicus [3]): 83%; inhibition in vivo at 0.3 mg/kg (Rattus norvegicus [4]): 62%
Cc1cc(C)cc(C(CC(C)C)NC(=O)c2cc(COc3ccccc3)ccc2CCC(=O)O)c1 (centres undefined),,,inhibition in vivo at 0.3 mg/kg (Rattus norvegicus [4]): 28%
Cc1cc(C)cc(C(CC(C)C)NC(=O)c2cc(COc3cccc(F)c3)ccc2CCC(=O)O)c1 (centres undefined),,,Vd [5]: 1.32 L/kg; AUC [6]: 440 ng·h/mL; Cmax [7]: 390 ng/mL; inhibition in vivo at 1 mg/kg (Rattus norvegicus [3]): 84%; bioavailability [8]: 23%; AUC [9]: 1090 ng·h/mL; inhibition in vivo at 0.3 mg/kg (Rattus norvegicus [4]): 66%
COc1ccc(C(CC(C)C)NC(=O)c2cc(COc3ccccc3)ccc2CCC(=O)O)cc1OC (centres undefined),0.5 nM,24 nM,
COc1ccc(C(CC(C)C)NC(=O)c2cc(COc3cccc(C#N)c3)ccc2CCC(=O)O)cc1OC (centres undefined),0.67 nM,3.7 nM,
Cc1cc(C)cc(C(CC(C)C)NC(=O)c2cc(COc3cc(F)ccc3F)ccc2CCC(=O)O)c1 (centres undefined),,,Vd [5]: 1.43 L/kg; AUC [6]: 470 ng·h/mL; Cmax [10]: 520 ng/mL; bioavailability [11]: 19%; inhibition in vivo at 1 mg/kg (Rattus norvegicus [3]): 98%; inhibition in vivo at 0.3 mg/kg (Rattus norvegicus [4]): 93%; inhibition in vivo at 0.1 mg/kg (Rattus norvegicus [12]): 48%; AUC [13]: 850 ng·h/mL
CC(C)CC(NC(=O)c1cc(COc2ccccc2)ccc1CCC(=O)O)c1cc(F)cc(C(F)(F)F)c1 (centres undefined),0.45 nM,15 nM,
COc1cccc(C(CC(C)C)NC(=O)c2cc(COc3cccc(C#N)c3)ccc2CCC(=O)O)c1 (centres undefined),0.13 nM,3.2 nM,
CC(C)CC(NC(=O)c1cc(COc2cccc(C#N)c2)ccc1CCC(=O)O)c1ccc(F)cc1 (centres undefined),0.17 nM,7.1 nM,
CC(C)CC(NC(=O)c1cc(COc2ccccc2)ccc1CCC(=O)O)c1ccc(C(F)(F)F)cc1 (centres undefined),0.76 nM,32 nM,
COc1ccc(C(CC(C)C)NC(=O)c2cc(COc3ccccc3)ccc2CCC(=O)O)cc1C (centres undefined),0.16 nM,11 nM,
Cc1ccccc1C(CC(C)C)NC(=O)c1cc(COc2ccccc2)ccc1CCC(=O)O (centres undefined),0.94 nM,230 nM,
Cc1cccc(C(CC(C)C)NC(=O)c2cc(COc3ccccc3)ccc2CCC(=O)O)c1 (centres undefined),0.3 nM,37 nM,
Cc1ccc(C(CC(C)C)NC(=O)c2cc(COc3ccccc3)ccc2CCC(=O)O)cc1 (centres undefined),0.63 nM,51 nM,
CC(C)CC(NC(=O)c1cc(COc2ccccc2)ccc1CCC(=O)O)c1ccc(C(F)(F)F)c(F)c1 (centres undefined),0.7 nM,53 nM,
Cc1cc(C)cc(C(CC(C)C)NC(=O)c2cc(COc3cccc(C#N)c3)ccc2CCC(=O)O)c1 (centres undefined),,,inhibition in vivo at 1 mg/kg (Rattus norvegicus [3]): 95%; inhibition in vivo at 0.3 mg/kg (Rattus norvegicus [4]): 55%
COc1ccccc1C(CC(C)C)NC(=O)c1cc(COc2ccccc2)ccc1CCC(=O)O (centres undefined),1.2 nM,190 nM,
CC(C)CC(NC(=O)c1cc(COc2ccccc2)ccc1CCC(=O)O)c1ccc(Cl)cc1 (centres undefined),0.28 nM,51 nM,
CC(C)CC(NC(=O)c1cc(COc2ccccc2)ccc1CCC(=O)O)c1cccc(F)c1 (centres undefined),0.2 nM,40 nM,
CC(C)CC(NC(=O)c1cc(COc2ccccc2)ccc1CCC(=O)O)c1ccc(F)cc1 (centres undefined),0.93 nM,20 nM,
COc1ccc(C(CC(C)C)NC(=O)c2cc(COc3ccccc3)ccc2CCC(=O)O)cc1 (centres undefined),0.36 nM,59 nM,
CC(C)CC(NC(=O)c1cc(COc2ccccc2)ccc1CCC(=O)O)c1ccccc1F (centres undefined),1.4 nM,130 nM,
COc1cccc(C(CC(C)C)NC(=O)c2cc(COc3ccccc3)ccc2CCC(=O)O)c1 (centres undefined),0.13 nM,21 nM,
CC(C)CC(NC(=O)c1cc(COc2ccccc2)ccc1CCC(=O)O)c1ccc2c(c1)OCCO2 (centres undefined),0.44 nM,19 nM,
CC(C)CC(NC(=O)c1cc(COc2ccccc2)ccc1CCC(=O)O)c1cccc(Cl)c1 (centres undefined),0.18 nM,35 nM,
CC(C)CC(NC(=O)c1cc(COc2ccccc2)ccc1CCC(=O)O)c1cccc(C(F)(F)F)c1 (centres undefined),0.39 nM,39 nM,
COc1ccc(C(CC(C)C)NC(=O)c2cc(COc3ccccc3)ccc2CCC(=O)O)cc1F (centres undefined),0.14 nM,42 nM,

# Second part, led by results:
Ki [1],IC50 [2],SMILES,also measured
0.46 nM,16 nM,Cc1cc(C)cc(C(CC(C)C)NC(=O)c2cc(COc3ccc(C#N)cc3)ccc2CCC(=O)O)c1 (centres undefined),
0.25 nM,5.4 nM,Cc1cc(C)cc(C(CC(C)C)NC(=O)c2cc(COc3ccc(F)cc3)ccc2CCC(=O)O)c1 (centres undefined),
0.62 nM,30 nM,Cc1cc(C)cc(C(CC(C)C)NC(=O)c2cc(COc3ccc(Cl)cc3)ccc2CCC(=O)O)c1 (centres undefined),
0.26 nM,25 nM,CC(C)CC(NC(=O)c1cc(COc2ccccc2)ccc1CCC(=O)O)c1ccc(F)c(Cl)c1 (centres undefined),
0.17 nM,16 nM,Cc1ccc(C(CC(C)C)NC(=O)c2cc(COc3ccccc3)ccc2CCC(=O)O)cc1C (centres undefined),
0.2 nM,6.6 nM,Cc1cccc(C(CC(C)C)NC(=O)c2cc(COc3cccc(C#N)c3)ccc2CCC(=O)O)c1 (centres undefined),
0.3 nM,19 nM,CC(C)CC(NC(=O)c1cc(COc2ccccc2)ccc1CCC(=O)O)c1cc(F)cc(F)c1 (centres undefined),
0.11 nM,4.2 nM,Cc1cccc(OCc2ccc(CCC(=O)O)c(C(=O)NC(CC(C)C)c3cc(C)cc(C)c3)c2)c1 (centres undefined),
0.67 nM,16 nM,Cc1ccc(OCc2ccc(CCC(=O)O)c(C(=O)NC(CC(C)C)c3cc(C)cc(C)c3)c2)cc1 (centres undefined),
0.15 nM,3.6 nM,Cc1cc(C)cc(C(CC(C)C)NC(=O)c2cc(COc3cccc(F)c3F)ccc2CCC(=O)O)c1 (centres undefined),
0.27 nM,3.2 nM,COc1cccc(OCc2ccc(CCC(=O)O)c(C(=O)NC(CC(C)C)c3cc(C)cc(C)c3)c2)c1 (centres undefined),
0.4 nM,47 nM,CC(C)CC(NC(=O)c1cc(COc2ccccc2)ccc1CCC(=O)O)c1ccc(F)c(F)c1 (centres undefined),
0.35 nM,9.4 nM,Cc1cc(C)cc(C(CC(C)C)NC(=O)c2cc(COc3ccccc3C#N)ccc2CCC(=O)O)c1 (centres undefined),
0.34 nM,5.7 nM,Cc1cc(C)cc(C(CC(C)C)NC(=O)c2cc(COc3ccc(F)c(F)c3)ccc2CCC(=O)O)c1 (centres undefined),
0.19 nM,10 nM,Cc1cc(C)cc(C(CC(C)C)NC(=O)c2cc(COc3cc(F)cc(F)c3)ccc2CCC(=O)O)c1 (centres undefined),
0.1 nM,13 nM,Cc1cc(C)cc(C(CC(C)C)NC(=O)c2cc(COc3ccccc3F)ccc2CCC(=O)O)c1 (centres undefined),
0.2 nM,67 nM,Cc1ccc(C(CC(C)C)NC(=O)c2cc(COc3ccccc3)ccc2CCC(=O)O)cc1F (centres undefined),
0.16 nM,18 nM,Cc1cc(C(CC(C)C)NC(=O)c2cc(COc3ccccc3)ccc2CCC(=O)O)ccc1F (centres undefined),Ki [14]: > 10000 nM; Ki [15]: 630 nM; inhibition in vivo at 1 mg/kg (Rattus norvegicus [3]): 73%; inhibition in vivo at 0.3 mg/kg (Rattus norvegicus [4]): 31%; Ki [16]: > 10000 nM
1.3 nM,59 nM,Cc1cc(C)cc(C(CC(C)C)NC(=O)c2cc(COc3c(F)cccc3F)ccc2CCC(=O)O)c1 (centres undefined),
0.2 nM,2.8 nM,Cc1cc(C(CC(C)C)NC(=O)c2cc(COc3cccc(C#N)c3)ccc2CCC(=O)O)ccc1F (centres undefined),

# From ChEMBL document CHEMBL1157546, “3-(2-Aminocarbonylphenyl)propanoic acid analogs as potent and selective EP3 receptor antagonists. part 2: optimization of the side chains to improve in vitro and in vivo potencies” (Bioorg Med Chem, 2010)
